PAX8 inh HTS = inhibitors of PAX8-driven TPO luciferase reporter, primary screen, RMG-I cells, single concentration; SteadyGlo, 24 h; 1.2% of 360,000 active; AID 652154, 2013; inhibition, % at 12.6 µM;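 active = mean replicate inhibition at least 60% with every replicate also reaching 60%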;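 note: luciferase light reporting Pax8 driven TPO promoter activity; plate controls were median of neutral control wells for no effect and mitoxantrone controls for full effect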
PGC1a acetyl inh = inhibitors of PGC1a acetylation signal, primary screen, cell-based, U2OS, AlphaScreen, inhibitor mode; inhibition, % at 15.6 µM; 0.17% of 350,000 active; AlphaScreen anti-acetyl-lysine; with virally co-expressed GCN5 acetyltransferase;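 active = every replicate shows inhibition of at least 40%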;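 note: 0% = neutral control wells and 100% = positive control wells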
MLL AF4-AF9 inh = inhibitors of AF4 peptide binding to AF9, primary screen, biochemical, AlphaScreen, biotin-AF4 peptide, FLAG-AF9, single point. AID 651704, 2012. inhibition, % at 10 µM. Protein AF-9 (Homo sapiens), P42568. 0.47% of 350,000 active;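 active = every replicate reaching a set inhibition limit, whatever the replicate mean, cut at about 25% in these data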;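 note: 0% = plate neutral control median and 100% = total signal loss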
Target sequence (P42568 whole entry, looked up): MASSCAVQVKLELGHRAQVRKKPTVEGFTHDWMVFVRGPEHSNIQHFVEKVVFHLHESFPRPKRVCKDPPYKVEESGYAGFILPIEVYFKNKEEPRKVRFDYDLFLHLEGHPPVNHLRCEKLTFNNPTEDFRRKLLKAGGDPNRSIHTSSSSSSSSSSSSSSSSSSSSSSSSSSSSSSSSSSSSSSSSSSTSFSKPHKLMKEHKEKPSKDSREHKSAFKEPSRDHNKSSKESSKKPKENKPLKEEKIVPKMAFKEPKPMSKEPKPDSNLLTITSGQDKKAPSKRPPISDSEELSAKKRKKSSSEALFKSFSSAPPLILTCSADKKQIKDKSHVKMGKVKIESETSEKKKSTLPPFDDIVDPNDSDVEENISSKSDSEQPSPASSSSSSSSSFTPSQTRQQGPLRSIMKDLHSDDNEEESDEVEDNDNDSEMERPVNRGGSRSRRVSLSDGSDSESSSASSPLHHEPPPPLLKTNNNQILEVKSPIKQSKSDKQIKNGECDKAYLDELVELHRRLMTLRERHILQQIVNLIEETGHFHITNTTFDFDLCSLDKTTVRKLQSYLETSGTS
XiGFP reactiv = activators of inactive X chromosome reactivation, primary screen, imaging, XiGFP fibroblasts, GFP high-content imaging, set 2; activation, % at 7.58 µM; XiGFP mouse fibroblasts, % GFP-positive cells imaging, 3 d; cells co-treated with 5-aza-dC sensitizer; scaled so ellipticine positive control = 100%; 0.055% of 360,000 active;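 active = mean normalized replicate activation at least 10% and every replicate at or above 10%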;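 note: 0% = median of on-plate neutral control wells and 100% = ellipticine 6 µM median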
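System: 68-5-11 XiGFP fibroblast line | Buffer or medium: DMEM containing 5-aza-dC | Compound: Single point | Times: Compounds 3 days, fix/stain 15 min at room temperature | Benchmarks: Positive control ellipticine, 6 µM final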
EWS-Fli inh = EWS/Fli-driven NR0B1 reporter inhibitors, primary screen, A673 cells, NR0B1 luciferase, luminescence, MLPCN library | 0.67% of 350,000 active | viability-normalised | inhibition, % at 12.6 µM | AID 651661, 2012;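 active = mean inhibition of at least 50% after viability correction, with every replicate also passing that limit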;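 note: firefly luciferase signal divided by Alamar Blue viability fluorescence both relative to DMSO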
GSIS activator = GLuc luminescence reporter in INS-1E cells, primary screen for activators of glucose-dependent secretion of insulin | activation, % at 16.6 µM | AID 743287, 2014 | 0.61% of 370,000 active | INS-1E GLuc reporter insulin secretion, 2-3 h;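 active = lowest replicate activation of at least 40%, so every replicate reaches that level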;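 note: 0% = median of neutral control wells and 100% = median of IBMX positive control wells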
Numbers without * were called inactive; ! = a repeat was not active. An excerpt weighted towards active compounds, which were near 2.1% of everything screened.

Screening C[C@@H]1CN([C@@H](C)CO)C(=O)c2cc(NC(=O)CCCN(C)C)ccc2O[C@H]1CN(C)Cc1ccc2c(c1)OCO2 returned PAX8 inh HTS 13, PGC1a acetyl inh 0, MLL AF4-AF9 inh 0, XiGFP reactiv 0, EWS-Fli inh -2 and GSIS activator 9.
O=C(C[C@@H]1C[C@@H]2c3cc(NC(=O)Nc4ccccc4)ccc3O[C@@H]2[C@H](CO)O1)NCCN1CCCCC1 was read as PAX8 inh HTS -17, PGC1a acetyl inh -4, MLL AF4-AF9 inh 9, XiGFP reactiv 0, EWS-Fli inh 4 and GSIS activator -7.
Screening COc1ccc(S(=O)(=O)N(C)C[C@@H]2Oc3ccc(NC(=O)Nc4ccc(F)cc4)cc3CC(=O)N([C@@H](C)CO)C[C@H]2C)cc1 returned PAX8 inh HTS 24, PGC1a acetyl inh -10, XiGFP reactiv 0, EWS-Fli inh 8 and GSIS activator 1.
For COc1ccc(CCNC(=O)CCCc2ccccc2)cc1OC the results were PAX8 inh HTS 2, PGC1a acetyl inh 9, MLL AF4-AF9 inh -1, XiGFP reactiv 0, EWS-Fli inh -10 and GSIS activator 55*.
C[C@@H]1CN([C@H](C)CO)C(=O)c2cc(-c3cccc(F)c3)cnc2O[C@@H]1CN(C)C(=O)C1CC1 was read as PGC1a acetyl inh -4, XiGFP reactiv -1, EWS-Fli inh -9 and GSIS activator 3.
`CCc1nnc(N/N=C/c2c(Cl)cccc2Cl)n1N` gave PGC1a acetyl inh 64* and GSIS activator 2.
`CN=c1scc(-c2cccs2)n1/N=C/c1ccc(O)c(O)c1O` gave PAX8 inh HTS 33, MLL AF4-AF9 inh 40*, XiGFP reactiv 0, EWS-Fli inh 26 and GSIS activator -2.
CN(C)c1ccc(/C=C/c2ccc3ccccc3n2)cc1 was read as PGC1a acetyl inh -7 and GSIS activator -10.
For CCCNC(=O)N1CC2(CN(Cc3ccc(F)cc3)C2)c2c([nH]c3cc(OC)ccc23)[C@@H]1CO the results were PAX8 inh HTS 20, PGC1a acetyl inh -14, MLL AF4-AF9 inh 15, XiGFP reactiv 0, EWS-Fli inh 3 and GSIS activator -14.
`C[C@@H]1CN([C@@H](C)CO)S(=O)(=O)c2ccc(-c3ccncc3)cc2O[C@H]1CN(C)C(=O)c1ccc2c(c1)OCO2` gave PGC1a acetyl inh 7, MLL AF4-AF9 inh 1, XiGFP reactiv 0, EWS-Fli inh 4 and GSIS activator 12.
CO[C@@H]1CN(C)C(=O)c2cc(NC(=O)c3ccccc3)ccc2OC[C@H](C)N(C(=O)CN(C)C)C[C@@H]1C was read as PGC1a acetyl inh -23, MLL AF4-AF9 inh -1, XiGFP reactiv 0, EWS-Fli inh 0 and GSIS activator 23.
Screening Nc1ccc[n+](CC(=O)c2ccccc2)c1 returned PAX8 inh HTS -5, PGC1a acetyl inh 12, MLL AF4-AF9 inh 4, XiGFP reactiv 0 and EWS-Fli inh 17.
Screening O=C(C[C@H]1CC[C@H](NC(=O)c2cccnc2)[C@H](CO)O1)NCCN1CCCCC1 returned PAX8 inh HTS -6, PGC1a acetyl inh 9, MLL AF4-AF9 inh -1, XiGFP reactiv 0, EWS-Fli inh 6 and GSIS activator -6.
`C[C@H]1CN([C@@H](C)CO)C(=O)c2cc(NC(=O)NC3CCCCC3)ccc2O[C@H]1CN(C)Cc1ccncc1` gave PAX8 inh HTS 7, PGC1a acetyl inh 7, MLL AF4-AF9 inh -1, XiGFP reactiv 0, EWS-Fli inh 17 and GSIS activator 3.
For CO[C@H]1CN(C)C(=O)c2cc(NS(C)(=O)=O)ccc2OC[C@H](C)N(Cc2nccs2)C[C@H]1C the results were PAX8 inh HTS 2, PGC1a acetyl inh 2, MLL AF4-AF9 inh -2, XiGFP reactiv 0, EWS-Fli inh -8 and GSIS activator 16.
`CCOC(=O)c1sc(=S)n(C)c1NC(=O)c1ccc(OC)cc1` gave PAX8 inh HTS 24, PGC1a acetyl inh -5, XiGFP reactiv 0, EWS-Fli inh -18 and GSIS activator 6.
`C[C@@H]1CN([C@@H](C)CO)C(=O)Cc2cc(NC(=O)Nc3ccc(C(F)(F)F)cc3)ccc2O[C@H]1CN(C)Cc1ccc(Oc2ccccc2)cc1` gave PAX8 inh HTS 94*, PGC1a acetyl inh -14, XiGFP reactiv 0, EWS-Fli inh 6 and GSIS activator 4.
Cc1c(Cl)cccc1NC(=O)Cn1cc(C(F)(F)F)cc(Cl)c1=O was read as PAX8 inh HTS 1, MLL AF4-AF9 inh -2, XiGFP reactiv 0, EWS-Fli inh -9 and GSIS activator 3.
For CC(=O)c1ccc(Nc2c3c(nc4ccccc24)CCCC3)cc1 the results were PAX8 inh HTS 12, PGC1a acetyl inh -20, MLL AF4-AF9 inh -5, XiGFP reactiv 0, EWS-Fli inh 71* and GSIS activator 9.
Screening COC(=O)CCSCC(=O)Nc1nnc(C)s1 returned PAX8 inh HTS -15, MLL AF4-AF9 inh 27*, XiGFP reactiv 0, EWS-Fli inh 1 and GSIS activator 4.
For COc1ccc(C(=O)/C=C2/c3ccccc3CC(C)(C)N2C)cc1OC the results were PAX8 inh HTS 9, PGC1a acetyl inh -2, MLL AF4-AF9 inh 7, XiGFP reactiv 0, EWS-Fli inh -3 and GSIS activator 41*.
Screening Cc1ccc2c(c1)N(C)/C(=C/c1cccc[n+]1C)S2 returned PAX8 inh HTS 79*, MLL AF4-AF9 inh 2, XiGFP reactiv 0, EWS-Fli inh 41 and GSIS activator -41.
Screening N#C/C(=C\C=C\c1ccccc1[N+](=O)[O-])C(=O)NCc1ccccc1 returned PAX8 inh HTS 65*, PGC1a acetyl inh -128, MLL AF4-AF9 inh 5, XiGFP reactiv 1, EWS-Fli inh 42 and GSIS activator -7.
COc1ccc2c3c(n(C)c2c1)[C@H](CO)N(C(C)=O)CC31CN(C(=O)c2ccccc2)C1 was read as PGC1a acetyl inh -6, XiGFP reactiv 0, EWS-Fli inh 6 and GSIS activator 17.
C[C@@H]1CN([C@H](C)CO)C(=O)c2cc(NC(=O)Nc3ccccc3)ccc2O[C@H]1CN(C)S(=O)(=O)c1ccccc1 was read as PAX8 inh HTS 32, PGC1a acetyl inh 5, MLL AF4-AF9 inh 2, XiGFP reactiv 0, EWS-Fli inh -1 and GSIS activator 0.
Screening Fc1ccccc1-c1ccc(C2[C@@H]3CN(Cc4ccccc4)C[C@H]2N3)cc1 (some centres undefined) returned PAX8 inh HTS 10, PGC1a acetyl inh -14, XiGFP reactiv 0, EWS-Fli inh -1 and GSIS activator 47*!.
